Test results from the array DNA melting data of Ke et al. (doi:10.1101/2024.01.08.574731).

How the values were obtained:
[1] = melting temperature; fluorescence melt of hairpins on a sequencing array, two-state fit, raised by 9.35 °C to match UV melts; details: sodium 0.088 M
Procedure, shortened: (§1)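 Folding enthalpy and melting temperature come from bootstrapped two-state fits to Cy3 fluorescence of library hairpins carrying annealed Cy3 and quencher oligos on a sequenced MiSeq flow cell. Imaging was done in 50 mM Na-HEPES pH 8.0, 25 mM NaCl, stepping by 2.5 °C up to 60 °C, and signals were normalised to pre-quench Cy3 and to control constructs. Results of four replicates were combined by inverse variance, and fitted temperatures were raised by 9.35 °C to match UV melts.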

[2] = folding enthalpy; higher = less favourable; fluorescence melt of hairpins on a sequencing array, two-state fit; details: sodium 0.088 M
Procedure, shortened: as §1

Sequence | Tm [1] [°C] | folding enthalpy [2] [kcal/mol]
GATCCATCGTTGGATC ((((((....)))))) | 51.7 | -43.1
GATCCATGGTGGATC ((((((...)))))) | 50.6 | -36
GATCCATTAATGGATC ((((((....)))))) | 54.8 | -38.7
GATCCATTACTGGATC ((((((....)))))) | 51.1 | -29.9
GATCCATTAGTGGATC ((((((....)))))) | 53 | -36.8
GATCCATTGATGGATC ((((((....)))))) | 53.5 | -40.5
GATCCATTTGTGGATC ((((((....)))))) | 54.7 | -44.5
GATCCCAATAGGGATC ((((((....)))))) | 64.8 | -36.5
GATCCCAATCGGGATC ((((((....)))))) | 61.6 | -40.2
GATCCCAATTGGGATC ((((((....)))))) | 61.5 | -38.2
GATCCCACTCGGGATC ((((((....)))))) | 61.8 | -38.1
GATCCCAGACGGGATC ((((((....)))))) | 58.6 | -37.1
GATCCCAGAGGGGATC ((((((....)))))) | 60.9 | -32.2
GATCCCAGCAGGGATC ((((((....)))))) | 66.3 | -34.6
GATCCCAGCTGGGATC ((((((....)))))) | 62.3 | -46.9
GATCCCAGGAGGGATC ((((((....)))))) | 59.9 | -32.2
GATCCCAGGCGGGATC ((((((....)))))) | 61.1 | -34
GATCCCAGGTGGGATC ((((((....)))))) | 60.1 | -37
GATCCCATCGGGGATC ((((((....)))))) | 59.9 | -31.1
GATCCCCAATGGGATC ((((((....)))))) | 59.7 | -34.5
GATCCCCACAGGGATC ((((((....)))))) | 66.4 | -23
GATCCCCAGAGGGATC ((((((....)))))) | 59.8 | -31.7
GATCCCCAGCGGGATC ((((((....)))))) | 59.8 | -30.7
GATCCCCATTGGGATC ((((((....)))))) | 59.6 | -37.6

Sequence | Tm [1] [°C] | folding enthalpy [2] [kcal/mol]
GATCCCCCTTGGGATC ((((((....)))))) | 57.7 | -39.8
GATCCCCGATGGGATC ((((((....)))))) | 60.9 | -34.5
GATCCCGAAAGGGTTATC ((((((....)))..))) | 27.5 | -8.18
GATCCCGACGGGATC ((((((...)))))) | 68 | -28.4
GATCCCGCCGGGATC ((((((...)))))) | 67.6 | -39.7
GATCCCGCTCGGGATC ((((((....)))))) | 65.8 | -34
GATCCCGGAAACAGGATC (((((.(....).))))) | 38.8 | -28.8
GATCCCGGATGGGATC ((((((....)))))) | 67.8 | -28
GATCCCGGGGGGGATC ((((((....)))))) | 62 | -33.7
GATCCCGTCCGGGATC ((((((....)))))) | 67.9 | -42
GATCCCGTCTGGGATC ((((((....)))))) | 65.5 | -39.2
GATCCCGTGGGGGATC ((((((....)))))) | 60 | -31.9
GATCCCTAAGGGGATC ((((((....)))))) | 61.1 | -35.2
GATCCCTAATGGGATC ((((((....)))))) | 57.6 | -38.3
GATCCCTACAGGGATC ((((((....)))))) | 65.6 | -36.2
GATCCCTATAGGGATC ((((((....)))))) | 65.6 | -45.4
GATCCCTCAAGGGATC ((((((....)))))) | 60.9 | -40
GATCCCTCTCGGGATC ((((((....)))))) | 63.5 | -34.3
GATCCCTGAAGGGATC ((((((....)))))) | 64.1 | -32.8
GATCCCTGACGGGATC ((((((....)))))) | 58.1 | -38.6
GATCCCTGAGGGATC ((((((...)))))) | 59.6 | -34.7
GATCCCTGCTGGGATC ((((((....)))))) | 60.2 | -39.5
GATCCCTTAAGGGATC ((((((....)))))) | 65.6 | -39.4
GATCCCTTTGGGATC ((((((...)))))) | 63.5 | -40.6

Sequence | Tm [1] [°C] | folding enthalpy [2] [kcal/mol]
GATCCGAAACCGGATC ((((((....)))))) | 53.4 | -38
GATCCGAAAGCGGATC ((((((....)))))) | 53.1 | -34
GATCCGAACCCGGATC ((((((....)))))) | 54.8 | -38.9
GATCCGAAGGCGGATC ((((((....)))))) | 52.3 | -28.4
GATCCGAATACGGATC ((((((....)))))) | 57.5 | -38.6
GATCCGACTACGGATC ((((((....)))))) | 57.1 | -35.6
GATCCGACTCGGATC ((((((...)))))) | 55.7 | -38.9
GATCCGAGGACGGATC ((((((....)))))) | 56.5 | -33.9
GATCCGAGGGCGGATC ((((((....)))))) | 55.3 | -31.5
GATCCGATGCCGGATC ((((((....)))))) | 56.1 | -40.1
GATCCGCAACCGGATC ((((((....)))))) | 55.1 | -39.3
GATCCGCACGCGGATC ((((((....)))))) | 67.6 | -39.1
GATCCGCAGACGGATC ((((((....)))))) | 60.8 | -36.3
GATCCGCAGCGGATC ((((((...)))))) | 54.8 | -54.5
GATCCGCATACGGATC ((((((....)))))) | 61.5 | -37.9
GATCCGCATGCGGATC ((((((....)))))) | 69 | -30.3
GATCCGCATTCGGATC ((((((....)))))) | 59.8 | -36.1
GATCCGCCACGGATC ((((((...)))))) | 57.2 | -37
GATCCGCCTCCGGATC ((((((....)))))) | 56.1 | -34.5
GATCCGCCTCGGATC ((((((...)))))) | 56.7 | -30
GATCCGCCTGCGGATC ((((((....)))))) | 69.2 | -40.3
GATCCGCGCTCGGATC ((((((....)))))) | 57.4 | -37.3
GATCCGCGGCGGATC ((((((...)))))) | 57.7 | -50.8
GATCCGCGTACGGATC ((((((....)))))) | 60.4 | -35.3

Sequence | Tm [1] [°C] | folding enthalpy [2] [kcal/mol]
GATCCGCTACCGGATC ((((((....)))))) | 56.8 | -48
GATCCGCTCCCGGATC ((((((....)))))) | 56.9 | -35.8
GATCCGGAGTCGGATC ((((((....)))))) | 55.7 | -36.4
GATCCGGATCCGGATC ((((((....)))))) | 61.3 | -51.4
GATCCGGCAGCGGATC ((((((....)))))) | 59.4 | -37.8
GATCCGGCATCGGATC ((((((....)))))) | 64.8 | -45.5
GATCCGGCCACGGATC ((((((....)))))) | 67.5 | -41.6
GATCCGGCCCGGATC ((((((...)))))) | 58.9 | -30.7
GATCCGGCGCGGATC ((((((...)))))) | 59.3 | -37.1
GATCCGGCGGCGGATC ((((((....)))))) | 58.7 | -41.5
GATCCGGCTCCGGATC ((((((....)))))) | 59.1 | -38.4
GATCCGGCTCGGATC ((((((...)))))) | 59.7 | -39.6
GATCCGGGGTCGGATC ((((((....)))))) | 56.7 | -47.9
GATCCGGGTACGGATC ((((((....)))))) | 67.9 | -36
GATCCGGGTCCGGATC ((((((....)))))) | 62.5 | -39.1
GATCCGGGTGCGGATC ((((((....)))))) | 63.2 | -41
GATCCGGGTTCGGATC ((((((....)))))) | 58.5 | -44.7
GATCCGTAATCGGATC ((((((....)))))) | 57 | -34.4
GATCCGTATGCGGATC ((((((....)))))) | 63.2 | -40.3
GATCCGTCAGCGGATC ((((((....)))))) | 57.4 | -42.6
GATCCGTCCGCGGATC ((((((....)))))) | 61 | -36.7
GATCCGTCTCGGATC ((((((...)))))) | 59.7 | -42.8
GATCCGTGGCGGATC ((((((...)))))) | 56.3 | -41.5
GATCCGTTTCCGGATC ((((((....)))))) | 58.9 | -41.2
